Experimental data taken from the EternaBench riboswitch data.

System: MS2 coat protein
Test: apparent Kd, MS2 coat protein; higher = weaker binding; RNA-MaP array
How it was run: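 Sequenced DNA templates on an Illumina sequencing chip were transcribed into the designed RNAs. These were incubated at room temperature in Tris-HCl pH 7.5 buffer containing KCl, MgCl2, BSA, DTT, tRNA and Tween20 with fluorescently labeled MS2 coat protein at 1.5 nM to 3 μM, with or without input ligand. Apparent Kd is the median of binding-curve fits per cluster, and designs with fewer than 10 clusters measured were excluded.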

[1] = designed as: OFF switch for flavin mononucleotide, no ligand
[2] = ligand present: flavin mononucleotide, designed as: OFF switch for flavin mononucleotide
[3] = designed as: ON switch for flavin mononucleotide, no ligand
[4] = ligand present: flavin mononucleotide, designed as: ON switch for flavin mononucleotide
[5] = designed as: ON switch for theophylline, no ligand
[6] = ligand present: theophylline, designed as: ON switch for theophylline
[7] = designed as: OFF switch for theophylline, no ligand
[8] = ligand present: theophylline, designed as: OFF switch for theophylline

CGUACAAUUAAGAAGGGACAUUGCUAUAGACUGUCAGGAUAUUAUGUACAUGAGGAUCACCCAUGUAGUAGUCAAGGGUCGGAA
apparent Kd [1]: 16.7 nM
apparent Kd [2]: 61.7 nM

AGUUACAAUGUCAGGAUAUUGCUCCCACGACGGAACAAGAAGGGACAUGAGGAUCACCCAUGUUAGUCUUCGUC
apparent Kd [1]: 4.96 nM
apparent Kd [2]: 5.98 nM

AACCGGCAAGGAUAUACAUGAGGAUCACCCAUGUACGACGCGCUGGCUACGUUUUUAUGUAGAAGGUGCCGACC
apparent Kd [1]: 6.19 nM
apparent Kd [2]: 6.26 nM

CACCCAACUAUACAUGAGGAUCACCCAUGUUGAAAGUGCAACAGAAGGCCCUACUAAUAUAGGAGGGAGGAUAUGUGAACCGAA
apparent Kd [3]: 62.5 nM
apparent Kd [4]: 11.4 nM

CUCCUGGAAGGAUAUGUGUUUCAGGACAUGAGGAUCACCCAUGUAGAACCUCUCUCCCGCACAGAAGGUCCAUUGU
apparent Kd [1]: 74.3 nM
apparent Kd [2]: 247 nM

CCGAACACUUAGAAGGAUUUAAUCUAUAAUUGAAUAGGAUAUAAGGCCUUACGUGCGAAUGAACACAUGAGGAUCACCCAUGUA
apparent Kd [1]: 15.1 nM
apparent Kd [2]: 12.6 nM

GCCGACCUCACAUGAGGAUCACCCAUGUGCCGGAAACUACUGAGAAGGGCUCUAAUUCCAGGCGAGCAGGAUAUCAUAAAAUAG
apparent Kd [3]: 17.4 nM
apparent Kd [4]: 8.78 nM

AUCGCGACAGGAUAUACAUGAGGAUCACCCAUGUUGAUGAGCGAGCAUCGGACUGAGAGUAGAAGGGUCGGCUC
apparent Kd [1]: 9.26 nM
apparent Kd [2]: 9.04 nM

CUGAACUAAGGAUAUACGGCCCUCAAUUAUAAUUCUGUGAAACAUGAGGAUCACCCAUGUAGAAGGUAGUCGAC
apparent Kd [1]: 14.1 nM
apparent Kd [2]: 18.1 nM

GUACAGGAAGGAUAUACCAGGUAAGUUAAGUUUUCACAUUGACAUGAGGAUCACCCAUGUAGAAGGUCCCUAUA
apparent Kd [1]: 36.7 nM
apparent Kd [2]: 31.7 nM

UUCGGCCUUUAGAAGGAUUGUAUACAUGAGGAUCACCCAUGUUGGUGAUACAGAUAUAUUCGGCAAUAGGAUAUAAGCAGGUGA
apparent Kd [1]: 826 nM
apparent Kd [2]: 598 nM

AGAAGACAUGAGGAUCACCCAUGUGAGGAUAUUACACUAGAAAACAGCCGCGUCUCGGUAAGAAGGCACUAUGG
apparent Kd [1]: 33.9 nM
apparent Kd [2]: 36.6 nM

AACCAUCUCGGCGAUACCAGUGCCUACGAGUACAUGAGGAUCACCCAUGUAGGUGACCGACACCCUUGGCAGCGCGAUUGAGUCA
apparent Kd [5]: 140 nM
apparent Kd [6]: 70.6 nM

CUUAUCAUAGGAUAUACAUGAGGAUCACCCAUGUAGUAGCAUAUAUAUAGUUUCCCAAGUAGAAGGAUGUACAC
apparent Kd [1]: 9.43 nM
apparent Kd [2]: 7.9 nM

GAAAAGGACAAAGGAUAUGGGUAGGCAAUCAAUCCAGAAGGUAGACCAGGCAACCUAAACAAACAUGAGGAUCACCCAUGUUAG
apparent Kd [3]: 16.6 nM
apparent Kd [4]: 14.3 nM

CACAGGUCAGUAGGAUAUGCUACAUGAGGAUCACCCAUGUGGUGGUAUAUGCGUCUAGGCGCAAAGCAGAAGGACUUCCAGGUG
apparent Kd [1]: 42 nM
apparent Kd [2]: 146 nM

ACCUACGUAGGAUAUACGCAUCGUGGACCGCAUGCCCGUGCACAUGAGGAUCACCCAUGUAGAAGGACGUACGC
apparent Kd [1]: 17.1 nM
apparent Kd [2]: 22.6 nM

UAUAAACAGCCUGGUUACUCGUCGCGCUUGCGAGGACCGGUACGGCCGCCACUCGACCCAUCACAUGAGGAUCACCCAUGUCCCA
apparent Kd (designed as: OFF switch for tryptophan, no ligand): 31.7 nM

GGGAUACAUGAGGAUCACCCAUGUCAGGAUAUCUUUUACCGGCACGACAAUCAUAUGAAGAGAAGGGACUAUAU
apparent Kd [1]: 35 nM
apparent Kd [2]: 31.9 nM

UCGAGUACGGUGAGGAUAUCAUGAGGAUUACUACAAGAGAAGGCACAUGAGGAUCACCCAUGUGGCGACCAUUC
apparent Kd [1]: 6.28 nM
apparent Kd [2]: 6.32 nM

GUCAUGUCAGGAUAUCGUUCGGAGUGCGAUUCCCUCUGCCGCGAGAAGGGACAUGAGGAUCACCCAUGUUCGAA
apparent Kd [1]: 16.8 nM
apparent Kd [2]: 43.7 nM

GACAGACAUGAGGAUCACCCAUGUGAUACAGGCGUAGGAUAUUCGUGAGGAUACAGAAAAGAAGAAGGACGGGAAG
apparent Kd [3]: 40.3 nM
apparent Kd [4]: 38 nM

CUGUUAAGUAAAGGAUAUCCUCCAACAGCUAGAGGAGAAGGUUACUCCUUAAUCCACAUGAGGAUCACCCAUGUUAGUGUAAGU
apparent Kd [3]: 11.5 nM
apparent Kd [4]: 10.1 nM

AGUACGUCAGGAUAUCGCGUACGAAACAUGAGGAUCACCCAUGUGGUGCCGUGGCUCUAUCGAGAAGGGACUUGGC
apparent Kd [1]: 13.3 nM
apparent Kd [2]: 12.6 nM

UUUAUGUCAGGAUAUCCAACACUAUGGGAAAGUAAAUAUAGGGAGAAGGGACAUGAGGAUCACCCAUGUCAACA
apparent Kd [1]: 8.12 nM
apparent Kd [2]: 8.59 nM

AUCGUGCCAAGAGGAUAUCACCAUUCAAUACCCACAUGAGGAUCACCCAUGUAUGCAGUGUUCCGUGAGAAGGCUUGCAUACCA
apparent Kd [3]: 113 nM
apparent Kd [4]: 19.4 nM

UUGUAACAUGAGGAUCACCCAUGUAUGAACUAACAAGGAUAUGCGUGAGUCAGAUAAGACGCAGAAGGUGUCAGAU
apparent Kd [3]: 10.3 nM
apparent Kd [4]: 7.55 nM

GAUCAUUUAGUGAGGAUAUGUCUCCUGCAAAGUCGACAGAAGGCACAUGAGGAUCACCCAUGUUCGCUUCGGAU
apparent Kd [1]: 5 nM
apparent Kd [2]: 5.75 nM

UGUGCCUAGUAGAAGGCGCCGACUCGCUCACGGCGAGGAUAUACUACUCAGGGCACAUGAGGAUCACCCAUGUGUGAUUCGUAA
apparent Kd [1]: 103 nM
apparent Kd [2]: 23.1 nM

ACAGGACUAGUAGGAUAUGCGCCGGUAGUACCCGCAGAAGGACUUUCACGGGUUAUUGUCACAUGAGGAUCACCCAUGUGAGGG
apparent Kd [1]: 13.2 nM
apparent Kd [2]: 13 nM

UUAUACGCGAAAGGAUAUCUGAGAGUGGGAUCGUGGACAUGAGGAUCACCCAUGUGGAGAGAGGGAGAGAAGGUUCGGGUAUUC
apparent Kd [1]: 31.7 nM
apparent Kd [2]: 29.5 nM

GGACAACAUGAGGAUCACCCAUGUCCUGAUACCAGUCAGCGCAGUGACCCUUGGCAGCAGACGGAUACGAAAUAACUGAGAGAUA
apparent Kd [5]: 40.6 nM
apparent Kd [6]: 42.1 nM

AUUCGAACGGUCAGGAUAUGCGGAAAGACAUCGCAGCAGAAGGGACAUGAGGAUCACCCAUGUAAAGGGCACAA
apparent Kd [1]: 36.1 nM
apparent Kd [2]: 182 nM

UACAUUCGUCAGGAUAUCCAUCAGCCAGGCCUCGGAGAAGGGACUACAUGAGGAUCACCCAUGUGUAACCUCGU
apparent Kd [1]: 40.4 nM
apparent Kd [2]: 88.8 nM

CUGACGUAGGAAGAUAUCUGGAACAAGGAUACCAGUAAACCAACAUACCCUUGGCAGCCUAAAACAUGAGGAUCACCCAUGUAAU
apparent Kd [7]: 12.4 nM
apparent Kd [8]: 14.6 nM

CUGUUCGUAGGAUAUACUGAAACACGGGACAUUCUGAUUAGACAUGAGGAUCACCCAUGUAGAAGGACGCACGU
apparent Kd [1]: 17.4 nM
apparent Kd [2]: 16.9 nM

GAAGUCGCCGAGAAGGGAGCGAAACUCUCUAUCACAUGAGGAUCACCCAUGUAGUUCUCGUGAGCUCAGGAUAUCGUCGAACGC
apparent Kd [1]: 14.5 nM
apparent Kd [2]: 10.5 nM

CGACGCUUAGGAUAUUGGUACACCUACAUGAGGAUCACCCAUGUGACUCCUUUACAAGGGCAAGAAGGAAGUUGGU
apparent Kd [1]: 110 nM
apparent Kd [2]: 221 nM

UAAAACGGAUCAGGAUAUGUGAAACUGAGUGCGUGAACACUCGCCUACAUGAGGAUCACCCAUGUACAGAAGGGAACUACUACA
apparent Kd [3]: 16.4 nM
apparent Kd [4]: 13.9 nM

ACAUGAGGAUCACCCAUGUUAAAAGAAGAUAGCAUAUUGGGUAGAAGGUCACAUUUCCAUUAAGUGAAGGAUAUACCAUGAUUC
apparent Kd [3]: 12.6 nM
apparent Kd [4]: 7.04 nM

UUCCUCAGCAGGGUAACAUGAGGAUCACCCAUGUCGGAGAGCGAGGAUAUCUCGUGAAGCUCAUAAGAGAAGGCGCACAACUAG
apparent Kd [1]: 18.2 nM
apparent Kd [2]: 17.2 nM

UCGCUGUAAGAGAAGGGCUCUGCAUGAGCACAUGAGGAUCACCCAUGUAAGAUCCUAAAGUACGAGCAGGAUAUCUCCGAGUGG
apparent Kd [1]: 106 nM
apparent Kd [2]: 77.3 nM

GCUGAUCAACCCUAGGAUAUCACCCAUACCACAUGAGGAUCACCCAUGUCGGGUUGCUAUGUGGCUGAGAAGGAGGUGCACUAUAC
apparent Kd [3]: 23 nM
apparent Kd [4]: 8.76 nM

CUAAUGGAAGGAUAUACAUGAGGAUCACCCAUGUUUAAGUGAUUAGCGAAUUGUCAACGUAGAAGGUCCAAUUA
apparent Kd [1]: 42.6 nM
apparent Kd [2]: 84.3 nM

UCUCACAUGAGGAUCACCCAUGUGUGCGGUCGAGGACCGGUACGGCCGCCACUCGAAUCCUUCCGCGAGAAGAUUGUACGACGGC
apparent Kd (designed as: ON switch for tryptophan, no ligand): 76.2 nM
apparent Kd (ligand present: tryptophan, designed as: ON switch for tryptophan): 65.2 nM

ACUAUACAUGAGGAUCACCCAUGUGGUCACAUAUGAGGAUAUAUGCGGCUGUCCCGGUCAAUAGAAGGCAUAUUUA
apparent Kd [3]: 52 nM
apparent Kd [4]: 53.5 nM

GGUUGGUCGCAGGAUACCAGUCCACCCGUGAUACUGCUAAACAUGAGGAUCACCCAUGUCGACCCUUGGCAGCCUGUCCAUGCGU
apparent Kd [7]: 16.3 nM
apparent Kd [8]: 124 nM

CGAUGACAUGAGGAUCACCCAUGUUGCGGUAUUCAAGGAUAUCCUGAGUUUUCAAGCAUUGGAGAAGGUGAUUUCG
apparent Kd [3]: 30.1 nM
apparent Kd [4]: 26.1 nM
